IC50 data for 5 molecules are collected here from ChEMBL document CHEMBL1146316, “Novel antitumor agent family of 1H-benzo[c,d]indol-2-one with flexible basic side chains: synthesis and biological evaluation” (Bioorg Med Chem, 2007).

One test concerns P388. As to the kind of experiment: Cytotoxicity against mouse P388 cells by microculture tetrazolium-formazan method. The class given is functional, cell-based. The method in brief: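 Murine P388 leukemia cells were assayed by the microculture tetrazolium–formazan method, and the IC50 was reported as the cytotoxicity value.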
For the next test, the system named is A549. The test can be described thus: Cytotoxicity against human A549 cells by sulforhodamine B dye-staining method. The class given is functional, cell-based. In a few lines: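 Human lung cancer A549 cells were stained with sulforhodamine B dye, and the IC50 was reported as the cytotoxicity value.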

On to `CN(C)CCN1C(=O)c2cccc3cccc1c23`, for which the IC50 turned out to be 79.4 µmol with P388 and 300 µmol in the test on A549.

As for `CN(C)CCCN1C(=O)c2cccc3cccc1c23`, the IC50 amounted to 7.76 µmol with P388 and 22.9 µmol with A549.

Take `CN(C)CCNCCN1C(=O)c2cccc3cccc1c23`: the IC50 in the test with P388 was 1.69 µmol; with A549, 0.489 µmol.

Consider `O=C1c2ccc([N+](=O)[O-])c3cccc(c23)N1CCCl`, for which the IC50 in the test on P388 worked out at 17.8 µmol; in the test with A549 it was 52.5 µmol.

Turning to `O=C1c2cccc3cccc(c23)N1CCNCCN1C(=O)c2cccc3cccc1c23`, the figures for the IC50 in the test on P388 and in the test on A549 were 13.8 µmol and 29.5 µmol, respectively.
